NadD block: blocks S. aureus nicotinate mononucleotide adenylyltransferase | purified NadD enzyme, colorimetric absorbance read-out | inhibition, % at 20 µM | 360,000 tested, 0.78% active | AID 602399; in the data active = inhibition above about 26%
ABHD5-PLIN5 inh: inhibitors of human ABHD5-perilipin-5 interaction; inhibition, % at 4 µM; AID 602281; Q00G26+Q8WTS1; Split G. princeps luciferase complementation, luminescence, 4 h; 360,000 tested, 0.78% active;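 active = inhibition above the mean inhibition across every tested compound plus 3 SD, cut at about 22% in these data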
rCAG RNA binder: molecules binding r(CAG) RNA repeats; r(CAG) RNA repeat, TO-PRO-1 dye displacement fluorescence; 370,000 tested, 1.3% active; inhibition, % at 3 µM; AID 651821;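 active = inhibition above the plate cutoff, the mean of all test compounds on that plate plus 3 SD, cut at about 35% in these data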;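 also: higher means more dye released from RNA so lower well fluorescence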
HCV core dimer: HCV core protein dimerization inhibition; TR-FRET GST/Flag-core106 dimerization, 1536-well; inhibition, % at 5 µM; 300,000 tested, 0.33% active; AID 1899;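 active = inhibition above the mean of all tested compounds plus 3 SD, set per screening campaign, cut at about 45% in these data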
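System: GST/Flag-tagged HCV core106 proteins. Incubation: compound-protein-antibody incubation 4 h at 22.5 °C. Technique: HTRF with 340 nm excitation, 617/671 nm emission. Medium: KF-containing HEPES buffer, pH 7.45, DTT, CHAPS, BSA. Read-out: inhibition (%) from 671 over 617 nm ratio. Also added: Eu(K)-anti-GST 90 ng/mL plus XL665-anti-Flag 1 µg/mL.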
ABHD5-PLIN5 conf: ABHD5-PLIN5 interaction inhibition, confirmed; AID 651612; 2,200 tested, 67% active; inhibition, % at 4 µM; shares compounds with ABHD5-PLIN5 inh; biochemical ABHD5-PLIN5 interaction, luminescence; in the data active = inhibition above about 23%
HNF4 counter: active in HNF4 split-luciferase counter-screen for ABHD5-PLIN5 inhibitors; shares compounds with ABHD5-PLIN5 inh; HNF4 dimerization, luminescence, biochemical; inhibition, % at 4 µM; 2,200 tested, 77% active;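 active = mean inhibition across replicate wells exceeding the computed hit threshold, cut at about 13% in these data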;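 also: light from luciferase halves that rejoin when HNF4 fusion proteins dimerize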
NadD inh conf: NadD (S. aureus) inhibition, single concentration confirmation; purified S. aureus NadD, colorimetric enzyme assay; 2,000 tested, 13% active; inhibition, % at 20 µM; shares compounds with NadD block; in the data active = inhibition mostly above about 42%, no sharp cut-off; inactive = mostly below about 42%
rCAG bind conf: r(CAG) RNA repeat binding, confirmation; shares compounds with rCAG RNA binder; TO-PRO-1 dye displacement fluorescence; AID 652065; 4,300 tested, 70% active; inhibition, % at 3 µM;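 active = inhibition above a per-plate cutoff, the mean inhibition of sample wells plus 3 SD, cut at about 35% in these data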;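 also: loss of TO-PRO-1 fluorescence as compound displaces dye from 1x1 AA loop RNA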
DNA CAG counter: disrupts DNA CAG TO-PRO-1 complex, flagging rCAG hits | shares compounds with rCAG RNA binder | d(CAG) DNA oligo TO-PRO-1 dye displacement, fluorescence | inhibition, % at 3 µM | 4,300 tested, 94% active | AID 652068;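 active = inhibition above its plate's cutoff, the mean test-well inhibition plus 3 SD, cut at about 4.8% in these data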;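 also: hits displace the dye from DNA and so lower well fluorescence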
Hits are given with their value; . = inactive; / = no result given. Rows were chosen to be rich in hits. Some 2.6% of all compounds tested hit in one or more screens of this group.

SMILES | NadD block | ABHD5-PLIN5 inh | rCAG RNA binder | HCV core dimer | ABHD5-PLIN5 conf | HNF4 counter | rCAG bind conf | DNA CAG counter | others
N#C/C(=C\c1ccccc1OCc1ccc(C(=O)O)cc1)C(=O)Nc1ccc(O)cc1 | . | 46.3 | 44.0 | . | 57.7 | 56.2 | . | 10.0
O=C(O)[C@H](Cc1ccccc1)N1C(=O)c2c(Cl)c(Cl)c(Cl)c(Cl)c2C1=O | . | 71.0 | 49.8 | . | . | . | 63.3 | 27.8
O=C(OC12CCCN(C1)/C(=C/c1ccccc1)C2)C1CCCCC1 (centres undefined) | / | / | . | / | / | / | / | /
O=C1Nc2ccc(Br)cc2/C1=C/C(=O)c1ccc2c(c1)OCO2 | . | 72.3 | 43.6 | . | 92.9 | 90.2 | . | 14.5
O=C(/C=C/c1ccc(NC(=O)c2ccccc2-c2ccccc2C(=O)O)cc1)c1ccccc1 | . | 24.1 | 68.5 | . | 59.6 | 33.9 | 66.1 | 24.0
CCc1sc(C(C2C(=O)CC(C)(C)CC2=O)C2C(=O)CC(C)(C)CC2=O)cc1[N+](=O)[O-] | . | 52.3 | 36.7 | . | 101.5 | 98.0 | . | 6.4
O=C(O)/C(=C\c1ccco1)NC(=O)c1ccccc1 | . | . | . | . | / | / | / | /
Cc1cccc(NC(=O)CSc2ncnc3sc4c(c23)CCCC4)c1 | / | / | . | / | / | / | / | /
CCOc1ccc(NC(=O)CN2C(=O)c3cccc4cccc2c34)cc1 | / | / | . | / | / | / | / | /
CCCCCCn1c(=O)n2n(c1=O)[C@@H]1CN(S(=O)(=O)c3ccc(C)cc3)C[C@]1(O)[C@@H](OC(=O)NCc1ccco1)C2 | . | . | . | / | / | / | / | /
COCC#Cc1cnc2c(c1)C(=O)N([C@@H](C)CO)C[C@H](C)[C@H](CN(C)C(=O)c1ccc3c(c1)OCO3)O2 | / | / | . | / | / | / | / | /
CCCCCCCCN1[C@@H](CC(=O)O)c2cc(C(F)(F)F)ccc2S1(=O)=O | . | 29.9 | 40.0 | . | 33.4 | 16.2 | . | .
COc1ccc(N2C(=O)Cc3c2nc(N)c(C#N)c3N)cc1 | . | . | . | . | / | / | / | /
COC(=O)[C@]12C[C@H](CC(=O)N3CCC(c4ccccc4)CC3)C(=O)N(Cc3ccc4c(c3)OCO4)C1=C[C@H](COCc1ccccc1)O[C@@H]2C | / | / | . | / | / | / | / | /
COC(=O)[C@]12C[C@H](CC(=O)NCC34CC5CC(CC(C5)C3)C4)C(=O)N(CCc3ccc(OC)c(OC)c3)C1=C[C@H](C(C)C)O[C@@H]2C1CC1 | / | / | . | / | / | / | / | /
O=C(Nc1c(-c2ccc(C(F)(F)F)cc2)nc2ncccn12)c1ccc(F)cc1 | / | / | . | / | / | / | / | /
O=C(/C=C1\C(=O)Nc2ccccc21)/C=C1\C(=O)Nc2ccccc21 | . | 63.0 | 39.0 | / | 101.5 | 105.2 | . | 19.8
O=c1[nH]c(Nc2ccccc2)cc2ccccc12 | . | . | . | . | / | / | / | /
Cc1ccc(C(=O)/C=C/c2cc(Br)cc(Br)c2O)o1 | . | 30.0 | 59.6 | . | 58.7 | 24.9 | 45.9 | 15.7
CC(=O)N(c1ccc2oc(=O)sc2c1)S(=O)(=O)c1cccc2cccnc12 | . | 24.8 | 36.7 | . | . | . | . | 5.3
Cc1cc(Br)cn2c(Cc3cccc(Cl)c3)c(-c3ccco3)nc12 | . | 28.0 | 41.7 | / | 28.5 | 40.0 | . | 5.2
CCSc1nnc(NC(=O)c2cccc(S(=O)(=O)N(C)c3ccccc3)c2)s1 | . | . | . | . | / | / | / | /
O=c1c2c3nc4ccccc4nc3n(Cc3ccccc3)c2ncn1Cc1ccco1 | 39.1 | 43.8 | 37.4 | / | 96.2 | 94.7 | / | / | NadD inh conf=.
O=C(O)c1ccc2nc(-c3ccco3)c(-c3ccco3)nc2c1 | . | 26.9 | 41.8 | / | 82.2 | 94.0 | 46.8 | 11.6
C#CCOCCOCCOCCNc1nc(N2CCOCC2)nc(N2CCN(C(=O)[C@H](Cc3cc4ccccc4[nH]3)n3cc([C@@H](N)C(C)CC)nn3)CC2)n1 (some centres undefined) | . | . | . | . | / | / | / | /
N#Cc1ccc(S(=O)(=O)N2CCCCC2c2cc(C(=O)Nc3cccc4c3CCCC4)no2)cc1 (centres undefined) | . | . | . | / | / | / | / | /
O=C(N/N=C/C=C/c1ccco1)/C(=C/c1ccccc1)NC(=O)c1ccccc1 | . | 33.3 | 37.5 | 47.4 | 52.1 | 48.5 | . | 13.1
Cc1cc(C)c2nc(NNC(=O)c3ccc(S(=O)(=O)N4CCCC(C)C4)cc3)sc2c1 (centres undefined) | . | 23.2 | 47.5 | . | 59.2 | / | 52.1 | 22.8
O=C(NCc1ccc(F)cc1F)[C@@H]1CCCN1C(=O)[C@@H]1CCCN1 | . | . | . | / | / | / | / | /

Bioassay records: PubChem BioAssay, several laboratories
